# Test results: PubChem BioAssay
# Active and inactive are the calls of the source.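 Rule for the calls: active = current rise at least 3 SD above the untreated control mean in each of two repeat wells; inactive = the rest.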
# Target: Potassium voltage-gated channel subfamily KQT member 1 (Homo sapiens) (UniProt P51787)
# Experiment: KCNQ1 channel current potentiators, confirmation, orthogonal assay for KCNQ1 potentiator project, IonWorks patch clamp, KCNQ1-CHO cells (AID 493184);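 for current potentiation: percent change of the same well's current before compound addition so 0% = no change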
# Conditions: automated patch clamp current, at 10 µM; active compounds read high
# In short: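 Assay system – CHO cells carrying KCNQ1 · Medium – pH 7.4 external bath · Probe or stimulus – depolarizing pulse to +40 mV from -90 mV · Compound dosing – one dose, 10 µM final · Measured by – automated perforated-patch electrophysiology · Measure – % potentiation of steady-state current relative to pre-compound · Repeats – two replicates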
# Potassium voltage-gated channel subfamily KQT member 1 (Homo sapiens), sequence (P51787 whole entry, looked up): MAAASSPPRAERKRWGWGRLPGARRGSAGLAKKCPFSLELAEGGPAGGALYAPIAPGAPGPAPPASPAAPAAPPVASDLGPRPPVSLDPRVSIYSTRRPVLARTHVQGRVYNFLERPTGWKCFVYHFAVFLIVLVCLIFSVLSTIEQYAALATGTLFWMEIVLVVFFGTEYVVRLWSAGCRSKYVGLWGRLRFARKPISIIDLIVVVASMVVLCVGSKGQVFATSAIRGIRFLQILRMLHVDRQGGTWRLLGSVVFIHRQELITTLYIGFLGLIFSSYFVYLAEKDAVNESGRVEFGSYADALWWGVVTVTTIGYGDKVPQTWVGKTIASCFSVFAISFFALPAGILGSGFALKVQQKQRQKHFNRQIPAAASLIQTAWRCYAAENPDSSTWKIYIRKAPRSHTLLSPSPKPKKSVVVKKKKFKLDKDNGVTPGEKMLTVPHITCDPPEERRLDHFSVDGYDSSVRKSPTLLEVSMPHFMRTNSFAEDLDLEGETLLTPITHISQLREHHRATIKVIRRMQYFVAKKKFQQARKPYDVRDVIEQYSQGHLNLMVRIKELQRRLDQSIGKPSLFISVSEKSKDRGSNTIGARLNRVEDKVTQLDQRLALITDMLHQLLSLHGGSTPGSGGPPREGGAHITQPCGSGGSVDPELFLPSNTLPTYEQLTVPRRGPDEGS
SMILES,outcome,current potentiation
COC(=O)c1sc(NC(=S)NC(=O)c2cccc(C)c2)nc1C,inactive,
CC(=O)NC(C1C(=O)CC(C)(C)CC1=O)(C(F)(F)F)C(F)(F)F,inactive,
CCOC(=O)c1oc2ccc(S(=O)(=O)n3nc(-c4ccc(OC)cc4)cc3N)cc2c1C,,15.4% (active)
O=C(N/N=C/c1ccc([N+](=O)[O-])o1)c1sc2ccccc2c1Cl,inactive,
CC(=O)/C(=N/Nc1ccc([N+](=O)[O-])cc1)N1CCCc2ccccc21,inactive,
S=C(NCCc1ccccc1)N/N=C/C1CCCCC1,inactive,
COC(=O)N/N=C/c1cc(C)n(-c2ccc(F)cc2)c1C,inactive,
COCCCN1C(=O)C(=O)/C(=C(/O)c2ccc(C)cc2)C1c1ccccc1 (stereo not drawn),inactive,
O=C(COC(=O)c1ccccc1)Nc1ccccc1N1CCOCC1,inactive,
CCOC(=S)NC(=O)c1sc2ccccc2c1Cl,inactive,
COc1ccc(NC(=S)NCCC(c2ccccc2)c2ccccc2)c(OC)c1,inactive,
S=c1sc2c(Cl)ncnc2n1-c1ccccc1,inactive,
CCOc1ccc2[nH]c(=O)c(CN(Cc3ccc(C)cc3)C(=O)N3CCCC3)cc2c1,inactive,
O=C(Cn1c(C(F)(F)F)nc2ccccc21)N=Nc1c(O)[nH]c2ccc(Br)cc12,inactive,
S=c1nc[nH]c2c1sc1nc(-c3ccccc3)c3c(c12)CCCC3,inactive,
O=c1c2c3c(sc2[nH]c(=S)n1Cc1ccco1)CCC3,inactive,
Cc1ccsc1/C=N\NC(=O)c1n[nH]c2c1CCC2,inactive,
Cc1cc(/C=N/n2cnnc2)c(C)n1-c1ccc(Cl)cc1Cl,,28.9% (active)
